Reference: the array DNA melting data of Ke et al. (doi:10.1101/2024.01.08.574731)

Assays:
[1] = folding enthalpy; higher = less favourable; fluorescence melt of hairpins on a sequencing array, two-state fit; conditions: sodium 0.088 M
Method in brief: (§1)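 Cy3 signals were normalised both to pre-quench Cy3 and to control constructs. They came from library hairpins carrying annealed Cy3 and quencher oligos on a sequenced MiSeq flow cell, imaged in 50 mM Na-HEPES pH 8.0, 25 mM NaCl, in 2.5 °C steps up to 60 °C. Bootstrapped two-state fits gave melting temperature and folding enthalpy, and four replicates were combined by inverse variance. Fitted temperatures were then raised by 9.35 °C to match UV melts.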

[2] = melting temperature; fluorescence melt of hairpins on a sequencing array, two-state fit, raised by 9.35 °C to match UV melts; conditions: sodium 0.088 M
Method in brief: as §1

GGGGACCGAAAGGTTCCC (((.(((....))).))) gave a folding enthalpy [1] of -43.5 kcal/mol and a Tm [2] of 66.3 °C.

Work on GGGTTTGGAAACAGACCC ((((.((....)).)))) yielded a folding enthalpy [1] of -39.9 kcal/mol and a Tm [2] of 48.8 °C.
